M1 antagonist – antagonists of rat M1 muscarinic receptor; P08482; CHO-M1 cells, Fluo-4 calcium, ACh EC80 antagonist mode; hits give low values; B-score at 10 µM; 3.4% of 64,000 active; AID 628;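 active = calcium fluorescence response, raw or row-and-column corrected B-score, differing from the plate sample mean either way at a set confidence level, mostly lower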
hDAT+cocaine – modulates human dopamine transporter uptake under cocaine | Q01959 | LLC-PK1 hDAT cells, [14C]-dopamine uptake with cocaine IC80; actives deviate in either direction | B-score at 10 µM | 1.3% of 110,000 active;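 active = Z score or B-score, a plate-position-corrected score, falls beyond the plate's 99.7% confidence bounds, in either direction; inactive = both scores lie inside the 99.7% bounds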;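 also: scored against the spread of the other compound wells on the same plate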
M1 agonist – agonists of M1 muscarinic receptor; CHO-M1 cells, Fluo-4 calcium fluorescence, agonist mode; hits give high values; B-score at 10 µM; 3% of 64,000 active;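 active = fluorescence rise, raw or as B-score row- and column-corrected plate score, outside the 99.7% band of its plate's samples, either direction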
HEK293 NFkB inh – inhibitors of the PMA/ionomycin-induced NF-kB reporter in HEK293 cells; HEK-293 NF-kB luciferase reporter, luminescence; inhibition, % at 3 µM; 0.21% of 62,000 active; AID 465;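 active = inhibition above the mean of all tested compounds plus 3 SD, cut at about 40% in these data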;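 also: 0% = stimulated DMSO wells and 100% = 10 µM reference inhibitor 5653914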
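System: NF-kB luciferase reporter HEK-293 cells | Replication: Single test | Control set: DMSO vs reference inhibitor | Evaluation: % inhibition | Schedule: 1 h pretreatment, 16 h stimulation, 37 °C | Probe or stimulus: PMA with ionomycin | Compound dosing: One dose, 3 µM | Detection: Luciferase luminescence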
BAP1 inh – human BAP1 deubiquitinase inhibition; Q92560; recombinant BAP1, Ub-AMC hydrolysis fluorescence kinetic; hits give low values; calls only at 20 µM; 0.48% of 72,000 active; AID 436;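 active = activity remaining at or below 50% of control, provided the compound also passes the data quality filters; inactive = the rest, including low values that fail the filters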;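 also: 100% = DMSO wells rate and 0% = substrate alone blank rate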
D1 mod – allosterically modulates the human D1 dopamine receptor | 5.9% of 58,000 active | P21728 | HEK293 D1, CRE-luciferase, dopamine EC30 potentiation; actives deviate in either direction | AID 641 | B-score at 10 µM;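 active = luminescence count or its row- and column-corrected plate score outside the 99.7% band of the plate's sample wells, on either side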
Target sequence (P21728 whole entry, looked up): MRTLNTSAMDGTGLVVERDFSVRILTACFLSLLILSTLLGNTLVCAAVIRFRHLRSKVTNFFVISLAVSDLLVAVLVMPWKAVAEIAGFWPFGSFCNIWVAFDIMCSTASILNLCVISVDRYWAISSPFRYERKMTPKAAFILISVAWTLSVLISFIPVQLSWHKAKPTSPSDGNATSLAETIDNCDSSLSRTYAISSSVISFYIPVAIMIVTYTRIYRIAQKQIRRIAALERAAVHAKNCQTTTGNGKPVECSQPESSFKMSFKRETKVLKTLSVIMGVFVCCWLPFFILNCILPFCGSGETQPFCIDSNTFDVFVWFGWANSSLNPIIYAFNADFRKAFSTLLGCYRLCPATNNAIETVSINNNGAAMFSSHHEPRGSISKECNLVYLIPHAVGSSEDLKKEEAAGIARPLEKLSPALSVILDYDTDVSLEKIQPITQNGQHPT
M1 ag confirm – rat M1 muscarinic agonism, confirmation | shares compounds with M1 agonist | CHO-M1 cells, Fluo-4 calcium fluorescence, agonist mode; actives lie on both sides | fluorescence change (max-min) at 10 µM | 19% of 1,700 active | AID 1488;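 active = fluorescence change differs from the solvent-only DMSO control mean at a set confidence level in both duplicate runs; inconclusive = differs from solvent-only control mean in just one of two runs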;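 also: an EC20 dose of acetylcholine follows compound addition during the same imaging run; raw fluorescence intensity difference in instrument units with no normalization to controls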
M4 agonist ctr – counter-screen for M1 agonists: activity at rat M4 receptor; shares compounds with M1 agonist; CHO M4/Gqi5 cells, Fluo-4 calcium fluorescence, agonist mode; actives lie on both sides; fluorescence change (max-min) at 10 µM; 9% of 1,700 active;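 active = fluorescence change differing from the plate's solvent-only control wells at 99.7% confidence in both duplicates, whether higher or lower; inconclusive = differs from solvent controls in only one of two duplicates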
* marks the source's active call; other numbers are inactive results. A selection: hits, their analogues and other compounds. The true share with any hit is near 7.2%.

How did COc1ccc(-c2nc(-c3ccc(NC(=O)c4ccncc4)cc3)no2)cc1OC do in these assays?
M1 antagonist: -0.0126; hDAT+cocaine: -0.362; M1 agonist: 3.77*; HEK293 NFkB inh: -1.8; BAP1 inh: inactive; D1 mod: -6.71*; M1 ag confirm: -20.8; M4 agonist ctr: -8.69

Results for CCc1nc(Nc2ccccc2)c2oc3ccccc3c2n1 ?
hDAT+cocaine: -0.786

What do the screens show for `Cc1ccc(C)c(CN2CCNC2=O)c1`?
M1 antagonist: -0.428; hDAT+cocaine: 0.393; M1 agonist: -0.357; HEK293 NFkB inh: 3.2; BAP1 inh: inactive; D1 mod: 0.0237

Results for CCOc1ccc(NC(=O)c2cccc(Cl)c2)c([N+](=O)[O-])c1 ?
BAP1 inh: inactive

Results for CCOc1ccc(C2C(C#N)=C(N)N3C(=C2C#N)Sc2ccccc23)cc1 (stereo not given) ?
M1 antagonist: -0.441; hDAT+cocaine: 1.25; M1 agonist: 9.91*; HEK293 NFkB inh: 10.3; BAP1 inh: inactive; D1 mod: -0.0224; M1 ag confirm: inconclusive; M4 agonist ctr: inconclusive

Results for O=C(COc1cccc(NC(=O)c2ccco2)c1)c1ccc(F)cc1 ?
M1 antagonist: -1.1; hDAT+cocaine: -0.402; M1 agonist: 5.7*; HEK293 NFkB inh: 13.6; BAP1 inh: inactive; D1 mod: -0.00208; M1 ag confirm: inconclusive; M4 agonist ctr: inconclusive

Results for CC(=O)N1CCC(N(CCCOC(C)C)C(=O)Nc2ccc(C)c(C)c2)CC1 ?
hDAT+cocaine: 2.81

What do the screens show for `CCc1c(-c2ccccc2)nc2nc(C)c(C)nn12`?
M1 antagonist: 0.243; hDAT+cocaine: 0.0907; M1 agonist: 46*; HEK293 NFkB inh: 8.6; BAP1 inh: inactive; D1 mod: -0.00364; M1 ag confirm: 237*; M4 agonist ctr: 219*

What do the screens show for `O=S(=O)(Nc1ccc2c(c1)oc1ccccc12)c1ccc2oc3ccccc3c2c1`?
BAP1 inh: inactive

What do the screens show for `CCN=C1SC(C(=O)NCCc2ccccc2)CC(=O)N1CC` (stereo not given)?
M1 antagonist: -1.15; hDAT+cocaine: 0.844; M1 agonist: 4.75*; HEK293 NFkB inh: 8.8; BAP1 inh: inactive; D1 mod: 1.16; M1 ag confirm: inconclusive; M4 agonist ctr: -25.9

How did Cc1ccc(C2C(C#N)=C(N)Oc3n[nH]c(C)c32)cc1 (stereo not given) do in these assays?
M1 antagonist: -0.761; hDAT+cocaine: -0.6; M1 agonist: 0.982; HEK293 NFkB inh: 17.0; BAP1 inh: inactive; D1 mod: -0.164

How did Cc1ccc(C(=O)Nc2cc(C34CC5CC(CC(C5)C3)C4)ccc2C)cc1 do in these assays?
BAP1 inh: inactive

What do the screens show for `COc1ccccc1C1C=C(c2ccc(Cl)cc2)Nc2nc(NS(C)(=O)=O)nn21` (stereo not given)?
M1 antagonist: 1.05; hDAT+cocaine: -0.727; M1 agonist: 54.2*; HEK293 NFkB inh: 15.3; BAP1 inh: inactive; D1 mod: -0.119; M1 ag confirm: 88*; M4 agonist ctr: 61.7

How did CCc1nc(C)cn1S(=O)(=O)c1cc(C)c(OC)cc1C do in these assays?
M1 antagonist: 0.0132; hDAT+cocaine: -1.62; M1 agonist: -3.74*; HEK293 NFkB inh: 15.4; BAP1 inh: inactive; D1 mod: -1.48; M1 ag confirm: inconclusive; M4 agonist ctr: inconclusive

How did COc1cc(NC(=O)c2cnn3c(C(F)(F)F)cc(-c4ccc(F)cc4)nc23)cc([N+](=O)[O-])c1 do in these assays?
BAP1 inh: inactive

How did COc1ccc(NC(=O)c2ccccc2NC(=O)c2ccco2)c(OC)c1 do in these assays?
M1 antagonist: -0.42; hDAT+cocaine: 0.395; M1 agonist: 7.72*; HEK293 NFkB inh: 7.4; BAP1 inh: inactive; D1 mod: -0.529; M1 ag confirm: inconclusive; M4 agonist ctr: -48.6

How did CCCOC(=O)C1=C(C)NC2=C(C(=O)CC(c3ccccc3)C2)C1c1cccnc1 (stereo not given) do in these assays?
BAP1 inh: inactive

Compound activity deposited in PubChem by several laboratories.
